From PubChem
Rows were chosen to be rich in hits. Some 2.6% of all compounds tested hit in one or more screens of this group.
hiPSC survival: increases survival of single human iPS cells; hiPSC single-cell survival, ATPlite luminescence; 100% = ROCK inhibitor wells, 0% = DMSO; survival enhancement, % at 20 µM; 0.044% of 360,000 active; AID 602274; in the data active means survival enhancement above about 18%;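 further: cells exposed to compounds for 16 hours before the ATP read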
MC4R barr agon: activates human MC4R beta-arrestin recruitment; P32245; U2OS MC4R beta-arrestin complementation, luminescence; percent of melanotan II response, DMSO zero; activation, % at 8.9 µM; 0.98% of 360,000 active;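 active means activation above a per-plate cutoff, the mean activation of sample wells on that plate plus 3 SD, cut at about 8% in these data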
Granule exo inh: blocks lytic granule exocytosis | 0.66% of 360,000 active | inhibition, % at 10 µM | TALL-104 LAMP-1 surface exposure, flow cytometry; cells stimulated with thapsigargin and PMA | AID 651702;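 active means inhibition above about 55%, limit read from the data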
ABCB6 inh MLPCN: inhibitors of human ABC transporter ABCB6 | Q9NP58 | K562-ABCB6 porphyrin accumulation, flow cytometry, 1 h; stronger effect = lower value | fluorescence ratio to DMSO, % at 10 µM | 0.19% of 360,000 active | AID 602162;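 active means fluorescence ratio to DMSO below 75%, the collection mean minus 3 SD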;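 further: signal is porphyrin accumulated inside mitochondria; lower ratio means ABCB6 inhibition with less porphyrin fluorescence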
MC4R antagonist: antagonists of human melanocortin 4 receptor (MC4R). MC4R-expressing cells, MTII-stimulated cAMP, LANCE TR-FRET. inhibition, % at 6.5 µM. 0.48% of 360,000 active;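 active means inhibition above its plate's cutoff, the mean of tested wells on that plate plus 3 SD, cut at about 29% in these data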
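Assay system: U2OS-MC4R stable cell line; Also added: Melanotan II; Technique: Eu-cAMP/anti-cAMP TR-FRET, emission 671 nm; Times: 30-min compound, 1-h challenge, 1-h detection, room temperature.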
TbMetRS inhib: Trypanosoma brucei MetRS inhibition; purified T. brucei MetRS, ATP depletion, Kinase-Glo luminescence; inhibition, % at 11.9 µM; 0.4% of 360,000 active;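 active means inhibition above a per-plate cutoff of the control wells' mean inhibition plus 3 SD, cut at about 5.5% in these data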
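technique = Kinase-Glo luminescence, ATP depletion format | system = purified MetRS (methionyl-tRNA synthetase) enzyme from Trypanosoma brucei | timing = 15 min preincubation, 2 h reaction, all 25 °C | evaluation = percent inhibition versus plate control medians | dosing = single dose, 11.9 µM final nominal, 0.9% final DMSO | also added = substrates ATP, L-methionine and bulk Escherichia coli tRNA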
ABCB6 inh CP1: blocks the human ABCB6 transporter; shares compounds with ABCB6 inh MLPCN; K562-ABCB6 porphyrin accumulation, flow cytometry, 1 h; stronger effect = lower value; ratio response (% of DMSO), % at 10 µM; 700 tested, under 10 active;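 active means repeat-averaged ratio response below 75% of DMSO, the collection mean minus 3 SD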;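 further: median porphyrin fluorescence at 575 nm with 488 nm excitation from mitochondria; lower ratio means less porphyrin signal so ABCB6 inhibition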
A number is an active result.

`COc1ccc(CC(=O)Nc2ccc(-c3nnc(-c4ccccc4)o3)cc2)cc1OC` gave hiPSC survival inactive, MC4R barr agon inactive, Granule exo inh inactive, ABCB6 inh MLPCN inactive, MC4R antagonist inactive and TbMetRS inhib inactive.
`Cc1ccc(CC(=O)Nc2nnc(-c3ccc(F)cc3)o2)c(C)c1` gave hiPSC survival inactive, MC4R barr agon inactive, Granule exo inh inactive, ABCB6 inh MLPCN 74, MC4R antagonist inactive, TbMetRS inhib inactive and ABCB6 inh CP1 inactive.
Screening CCOc1ccc(S(=O)(=O)N2CCN(C(=O)c3cc(S(=O)(=O)N4CCOCC4)ccc3C)CC2)cc1 returned hiPSC survival inactive, MC4R barr agon inactive, Granule exo inh inactive, ABCB6 inh MLPCN 68, MC4R antagonist inactive, TbMetRS inhib inactive and ABCB6 inh CP1 inactive.
For O=C(NCc1cccc(C(F)(F)F)c1)N1CCN(S(=O)(=O)c2ccccc2F)CC1 the results were hiPSC survival inactive, MC4R barr agon inactive, Granule exo inh inactive, ABCB6 inh MLPCN inactive, MC4R antagonist inactive and TbMetRS inhib inactive.
CCn1ccnc1CN1CCN(CCC(C)C)C(CCO)C1 (centres undefined) was read as hiPSC survival inactive, MC4R barr agon inactive, Granule exo inh inactive, ABCB6 inh MLPCN inactive, MC4R antagonist inactive and TbMetRS inhib inactive.
Screening Cc1ccc(C(C)(C)C)cc1S(=O)(=O)N1CC(=O)Nc2ccccc21 returned hiPSC survival inactive, MC4R barr agon inactive, Granule exo inh inactive, ABCB6 inh MLPCN inactive, MC4R antagonist inactive and TbMetRS inhib inactive.
For O=C(NCCN1CCOCC1)c1ccc2c(c1)N(Cc1c(F)cccc1Cl)C(=O)c1ccccc1S2 the results were hiPSC survival inactive, MC4R barr agon inactive, Granule exo inh inactive, ABCB6 inh MLPCN inactive, MC4R antagonist inactive and TbMetRS inhib inactive.
`CCOc1cc(C(=O)N2CCN(c3ccccn3)CC2)cc(OCC)c1OCC` gave hiPSC survival inactive, MC4R barr agon inactive, Granule exo inh inactive, ABCB6 inh MLPCN inactive, MC4R antagonist inactive and TbMetRS inhib inactive.
`Cc1nnc(SCC(=O)Nc2ccc(N3CCN(S(C)(=O)=O)CC3)cc2)o1` gave hiPSC survival inactive, MC4R barr agon inactive, Granule exo inh inactive, ABCB6 inh MLPCN inactive, MC4R antagonist inactive and TbMetRS inhib inactive.
Cn1c(=O)c2c(ncn2CC(=O)N(Cc2ccccc2)c2ccccn2)n(C)c1=O was read as hiPSC survival inactive, MC4R barr agon inactive, Granule exo inh inactive, ABCB6 inh MLPCN 71, MC4R antagonist inactive, TbMetRS inhib inactive and ABCB6 inh CP1 inactive.
For CCn1c(SCC(=O)n2c(C)c(C)c3ccccc32)nnc1-c1ccco1 the results were hiPSC survival inactive, MC4R barr agon inactive, Granule exo inh inactive, ABCB6 inh MLPCN 73, MC4R antagonist inactive, TbMetRS inhib inactive and ABCB6 inh CP1 inactive.
`O=C1c2ccccc2C(=O)N1CCc1csc(-c2cccc(F)c2)n1` gave hiPSC survival inactive, MC4R barr agon inactive, Granule exo inh inactive, ABCB6 inh MLPCN 72, MC4R antagonist inactive, TbMetRS inhib inactive and ABCB6 inh CP1 inactive.
Screening Cc1ccccc1CSc1n[nH]c(NS(=O)(=O)c2ccccc2)n1 returned hiPSC survival inactive, MC4R barr agon inactive, Granule exo inh inactive, ABCB6 inh MLPCN inactive, MC4R antagonist inactive and TbMetRS inhib inactive.
CC(CCc1ccccc1)NC(=O)CNC(=O)c1cccs1 (centres undefined) was read as hiPSC survival inactive, MC4R barr agon inactive, Granule exo inh inactive, ABCB6 inh MLPCN inactive, MC4R antagonist inactive and TbMetRS inhib inactive.
For CS(=O)(=O)c1ccc(Nc2nc(C(N)CCc3ccccc3)cs2)cc1 (centres undefined) the results were hiPSC survival inactive, MC4R barr agon inactive, Granule exo inh inactive, ABCB6 inh MLPCN inactive, MC4R antagonist inactive and TbMetRS inhib inactive.
`Cc1nn2c(N3CCN(C4CCCC4)CC3)cc(C(C)(C)C)nc2c1-c1ccccc1` gave hiPSC survival inactive, MC4R barr agon inactive, Granule exo inh inactive, ABCB6 inh MLPCN 57, MC4R antagonist inactive, TbMetRS inhib inactive and ABCB6 inh CP1 inactive.
`Cc1cc(F)cc(-c2cc(C(=O)NCc3ccccc3)[nH]n2)c1` gave hiPSC survival inactive, MC4R barr agon inactive, Granule exo inh inactive, ABCB6 inh MLPCN inactive, MC4R antagonist inactive and TbMetRS inhib inactive.
For CCN1CCN(C(=O)CCc2nnc3ccc(N4CCC5(CC4)OCCO5)nn23)CC1 the results were hiPSC survival inactive, MC4R barr agon inactive, Granule exo inh inactive, ABCB6 inh MLPCN inactive, MC4R antagonist inactive, TbMetRS inhib inactive and ABCB6 inh CP1 inactive.
Screening Cc1ccccc1CC1SC(N)=NC1=O (centres undefined) returned hiPSC survival inactive, MC4R barr agon inactive, Granule exo inh inactive, ABCB6 inh MLPCN inactive, MC4R antagonist inactive and TbMetRS inhib inactive.
Screening COC(=O)c1cc(S(=O)(=O)N2CCN(c3ccc(F)cc3)CC2)c[nH]1 returned hiPSC survival inactive, MC4R barr agon inactive, Granule exo inh inactive, ABCB6 inh MLPCN 46, MC4R antagonist inactive, TbMetRS inhib inactive and ABCB6 inh CP1 inactive.
Screening COc1ccc(NC(=O)COC(=O)C23CCC(=O)N2c2ccccc2S3)cc1 (centres undefined) returned hiPSC survival inactive, MC4R barr agon inactive, Granule exo inh inactive, ABCB6 inh MLPCN inactive, MC4R antagonist inactive and TbMetRS inhib inactive.
Screening NC(c1ccccc1)c1csc(Nc2ccc(C(F)(F)F)cn2)n1 (centres undefined) returned hiPSC survival inactive, MC4R barr agon inactive, Granule exo inh inactive, ABCB6 inh MLPCN 71, MC4R antagonist inactive, TbMetRS inhib inactive and ABCB6 inh CP1 inactive.
S=C(c1ccccc1)N1CCCc2ccccc21 was read as hiPSC survival inactive, MC4R barr agon inactive, Granule exo inh inactive, ABCB6 inh MLPCN inactive, MC4R antagonist inactive and TbMetRS inhib inactive.
O=C(COC(=O)c1ncc(Cl)c(Cl)c1Cl)c1ccc(Cl)s1 was read as hiPSC survival inactive, MC4R barr agon inactive, Granule exo inh inactive, ABCB6 inh MLPCN 72, MC4R antagonist inactive, TbMetRS inhib inactive and ABCB6 inh CP1 inactive.
`COc1ccc(C(=O)C2CCCN(C(=O)c3cccs3)C2)cc1F` (centres undefined) gave hiPSC survival inactive, MC4R barr agon inactive, Granule exo inh inactive, ABCB6 inh MLPCN 71, MC4R antagonist inactive, TbMetRS inhib inactive and ABCB6 inh CP1 inactive.
For COC(=O)c1cc(S(=O)(=O)N2CCN(c3ccccc3)CC2)c[nH]1 the results were hiPSC survival inactive, MC4R barr agon inactive, Granule exo inh inactive, ABCB6 inh MLPCN inactive, MC4R antagonist inactive and TbMetRS inhib inactive.
